Results on 35 molecules are retold here after ChEMBL document CHEMBL5046237, “Identification of MRTX1133, a Noncovalent, Potent, and Selective KRASG12D Inhibitor” (J Med Chem, 2022).

pIC50, pKd: −log10 of the molar value. A value given as a limit tells only on which side of the number the result lay.

Data set [1] in a line: Inhibition of human C-terminal Avi biotinylated tagged KRAS isoform 4B G12D mutant (1 to 169 residues) expressed in Escherichia coli measured after 1 hr by HTRF assay. Background: In TR-FRET formats the signal depends on donor and acceptor labels being close together.
Data set [2] deals with GTPase KRas (Homo sapiens, UniProt P01116, G12D). Nature of the data set: Inhibition of KRAS G12D mutant in human AGS cells assessed as reduction in ERK phosphorylation measured after 3 hrs by In-Cell Western assay. The format is cell-based.
Data set [3] deals with GTPase KRas (Homo sapiens, UniProt P01116). Nature of the data set: Binding affinity to human AviTEV6His-tagged KRAS isoform 4B wild type (1 to 169 residues) expressed in Escherichia coli BL21 (DE3) assessed as dissociation constant by SPR analysis. In short, it runs like this:
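SPR measurement; where the KD fell beyond what the instrument can accurately determine, it was reported as an approximate value.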
In general terms: Surface plasmon resonance follows binding to a sensor surface in real time, without labels.

The nature of data set [4]: Binding affinity to human AviTEV6His-tagged KRAS isoform 4B G12D mutant (1 to 169 residues) expressed in Escherichia coli BL21 (DE3) assessed as dissociation constant by SPR analysis.
For another data set, the system named is MKN-1. Briefly: Cytotoxicity against human MKN-1 cells harboring wild type KRAS assessed as reduction in cell viability measured after 3 days by 2D viability assay. To be noted: MKN-1, 72 h.
Data set [5] in a line: In vivo inhibition of KRAS G12D mutant in CD-1 athymic nude-Foxn1nu mouse xenografted with human Panc 04.03 cells assessed as reduction in ERK phosphorylation in tumor lysates at 30 mg/kg, ip measured after 12 hrs. The format is functional. To be noted: CD-1, Panc 04.03, Neoplasm. In short, it runs like this: (§1)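 The Panc 04.03 xenograft model received 30 mg/kg IP BID. Tumor pERK signal was measured 1 h and 12 h after the second dose. Mean pERK inhibition versus the vehicle cohort was assessed by two-tailed Student's t test with equal variance.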
A general note: In xenograft studies the graft and the host belong to different species.

A short description of data set [6]: Time during which free drug concentration exceeds IC50 for KRAS G12D mutant-mediated ERK phosphorylation in human Panc 04.03 cells xenografted CD-1 athymic nude-Foxn1nu mouse plasma at 30 mg/kg, ip. To be noted: in vivo.
The next data set deals with AGS. Briefly: cells. To be noted: Homo sapiens, 72 h.
A short description of data set [7]: Antitumor activity against human Panc 04.03 cells harboring KRAS G12D mutant xenografted in CD-1 nude-Foxn1 mouse assessed as inhibition of tumor growth at 3 mg/kg, ip administered twice a day. Format: functional. To be noted: Panc 04.03, ip. In short, it runs like this:
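Mice bearing Panc 04.03 (KRAS G12D) xenografts were dosed IP twice daily (BID) at 3, 10 or 30 mg/kg. Tumor volume was tracked against a vehicle cohort, and mean tumor volume differences were tested by two-tailed Student's t test assuming equal variance.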

Data set [8] can be described thus: Antitumor activity against human Panc 04.03 cells harboring KRAS G12D mutant xenografted in CD-1 nude-Foxn1 mouse assessed as tumor regression at 10 mg/kg, ip administered twice a day. To be noted: Panc 04.03, ip.
Data set [9] is described as follows: In vivo inhibition of KRAS G12D mutant in CD-1 athymic nude-Foxn1nu mouse xenografted with human Panc 04.03 cells assessed as reduction in ERK phosphorylation in tumor lysates at 30 mg/kg, ip measured after 1 hr. To be noted: CD-1, Panc 04.03, Neoplasm. The format is functional. The essentials:
as §1

A short description of data set [10]: AUC (0 to 24 hrs) in CD-1 athymic nude-Foxn1nu mouse xenografted with human Panc 04.03 cells at 30 mg/kg, ip BID. Format: ADME, organism-based. Further details: time < 24 hr, route intraperitoneal, dose 30 mg/kg. To be noted: in vivo.

For `Fc1ccc2cccc(-c3ncc4c(N5C[C@H]6CC[C@@H](C5)N6)nc(OCC56CCCN5CCC6)nc4c3F)c2c1F`, the pIC50 (commonly −log10 of the IC50, conventionally taken in molar units) in [1] was 8.15; on GTPase KRas [2], 7.01.

For `CN1CCC[C@H]1COc1nc(N2CCOCC2)c2cnc(-c3cc(O)cc4ccccc34)c(F)c2n1`, in data set [1], the pIC50 was 4.92. Also, the pKd (commonly the negative decadic logarithm of the Kd, by convention in mol/L) at GTPase KRas [3] was 6.25; in data set [4], 5.82.

In the case of `CN(C)CCOc1nc(N2C[C@H]3CC[C@@H](C2)N3)c2cnc(-c3cc(O)cc4ccccc34)c(F)c2n1`, the pIC50 in data set [1] was 7.15; on GTPase KRas [2], less than 5.00.

For `Fc1c(-c2cccc3cccc(Cl)c23)ncc2c(N3C[C@H]4CC[C@@H](C3)N4)nc(OCC34CCCN3CCC4)nc12`, the pIC50 in data set [1] is 7.82; at GTPase KRas [2], 6.72.

On to `Cn1ccnc1CCOc1nc(N2C[C@H]3CC[C@@H](C2)N3)c2cnc(-c3cc(O)cc4ccccc34)c(F)c2n1`, for which the pIC50 in data set [1] is 7.52; at GTPase KRas [2] it was 5.46.

In turn, `CN1CCC[C@H]1COc1nc(N2C[C@H]3CC[C@@H](C2)N3)c2cnc(-c3cc(O)cc4ccccc34)c(F)c2n1` had a negative logarithm of the IC50 (pIC50) in data set [1] of 8.30. In addition, in data set [4], the pKd is 9.10.

On to `C#Cc1c(F)ccc2cc(O)cc(-c3ncc4c(N5C[C@H]6CC[C@@H](C5)N6)nc(OC[C@@]56CCCN5C[C@H](F)C6)nc4c3F)c12`, for which the negative logarithm of the IC50 (pIC50) in the data set with MKN-1 was less than 5.52; with AGS, 8.22. The inhibition in vivo (commonly the percentage by which the read-out fell short of the control) at 30 mg/kg in data set [5] was 74%; in data set [9], 62%. In [6], the “T>IC50” value came to 8 h. In addition, the inhibition in vivo at 3 mg/kg in [7] was 94%. Further, in [8], the tumor regression % at 10 mg/kg stood at 62%. Also, in data set [4], the pKd was 12.70.

Turning to `Fc1c(-c2cccc3ccccc23)ncc2c(N3C[C@H]4CC[C@@H](C3)N4)nc(OCC34CCCN3CCC4)nc12`, the results for the pIC50 (in data set [1]; at GTPase KRas [2]) were 6.44 and less than 5.00, respectively.

Take `C#Cc1cccc2cc(O)cc(-c3ncc4c(N5C[C@H]6CC[C@@H](C5)N6)nc(OCC56CCCN5CCC6)nc4c3F)c12`: the negative logarithm of the IC50 (pIC50) in data set [1] is more than 8.70; on GTPase KRas [2] it was 7.85.

As to `CN1CCC[C@H]1COc1nc(N2CCNCC2)c2cnc(-c3cccc4cccc(Cl)c34)c(F)c2n1`, the results for the pKd (at GTPase KRas [3]; in [4]) were 4.44 and 5.46, respectively.

On to `Fc1c(-c2cccc3cccc(F)c23)ncc2c(N3C[C@H]4CC[C@@H](C3)N4)nc(OCC34CCCN3CCC4)nc12`, for which the results for the pIC50 (in [1]; at GTPase KRas [2]) were 7.92 and 6.42, respectively.

With `CN1CCN(c2nc(OC[C@@H]3CCCN3C)nc3c(F)c(-c4cc(O)cc5ccccc45)ncc23)CC1`, in data set [1], the pIC50 was 4.27. Also, the negative-log Kd (pKd) is 5.21 on GTPase KRas [3] and 5.06 in data set [4].

Regarding `Oc1cc(-c2ncc3c(N4C[C@H]5CC[C@@H](C4)N5)nc(OCCN4C[C@@H]5C[C@H]4CO5)nc3c2F)c2ccccc2c1`, the values for the pIC50 (in data set [1]; at GTPase KRas [2]) were 7.21 and 5.52, respectively.

As to `Oc1cc(-c2ncc3c(N4C[C@H]5CC[C@@H](C4)N5)nc(OCC45CCCN4CCC5)nc3c2F)c2c(Cl)cccc2c1`, the pIC50 was more than 8.70 in [1] and 7.20 on GTPase KRas [2].

For `C#Cc1c(F)ccc2cccc(-c3ncc4c(N5C[C@H]6CC[C@@H](C5)N6)nc(OCC56CCCN5CCC6)nc4c3F)c12`, the pIC50 is more than 8.70 in data set [1] and 7.62 at GTPase KRas [2]. Also, the AUC (commonly concentration integrated over time) at 24 h in data set [10] is 9500 ng·h/mL.

Regarding `Oc1cc(-c2ncc3c(N4CC5CCC(C4)N5)ncnc3c2F)c2ccccc2c1`, the pIC50 on GTPase KRas [2] was less than 5.00.

Turning to `Oc1cc(-c2ncc3c(N4C[C@H]5CC[C@@H](C4)N5)nc(OC[C@@]45CCCN4C[C@H](F)C5)nc3c2F)c2ccccc2c1`, the pIC50 in data set [1] was more than 8.70.

Consider `CN(C)C1CN(c2nc(N3CC4CCC(C3)N4)c3cnc(-c4cc(O)cc5ccccc45)c(F)c3n2)C1`, for which the negative logarithm of the IC50 (pIC50) in data set [1] was 7.16; on GTPase KRas [2] it was 5.89.

As for `OCc1cccc2cccc(-c3ncc4c(N5C[C@H]6CC[C@@H](C5)N6)nc(OCC56CCCN5CCC6)nc4c3F)c12`, the pIC50 is 7.10 in data set [1] and less than 5.00 on GTPase KRas [2].

In [1], `CN1CCC[C@H]1COc1nc(N2CCNCC2)c2cnc(-c3cc(O)cc4ccccc34)c(F)c2n1` showed a pIC50 of 6.01. In addition, in data set [4], the pKd is 6.72.

Take `Oc1cc(-c2ncc3c(N4C[C@H]5CC[C@@H](C4)N5)nc(OCC45CCCN4CCC5)nc3c2F)c2ccccc2c1`: the pIC50 was more than 8.70 in [1] and 6.57 on GTPase KRas [2].

In turn, `CN1CCC[C@H]1COc1nc(N2CCCNCC2)c2cnc(-c3cc(O)cc4ccccc34)c(F)c2n1` gave a pIC50 in data set [1] of 5.59. Besides, the pKd in data set [4] was 6.38.

In the case of `C#Cc1cccc2cccc(-c3ncc4c(N5C[C@H]6CC[C@@H](C5)N6)nc(OCC56CCCN5CCC6)nc4c3F)c12`, the pIC50 was 8.52 in data set [1] and 7.15 at GTPase KRas [2].

In the case of `CCc1cccc2cccc(-c3ncc4c(N5C[C@H]6CC[C@@H](C5)N6)nc(OCC56CCCN5CCC6)nc4c3F)c12`, the pIC50 in data set [1] was 8.22; at GTPase KRas [2] it was 6.70.

As to `CN1CCC[C@H]1COc1nc(N2CC3CCC2CN3)c2cnc(-c3cc(O)cc4ccccc34)c(F)c2n1` (stereo partly specified), the pIC50 in data set [1] is 7.17. For the same molecule, the pKd in data set [4] was 8.05.

In the case of `COc1cccc2cccc(-c3ncc4c(N5C[C@H]6CC[C@@H](C5)N6)nc(OCC56CCCN5CCC6)nc4c3F)c12`, the pIC50 in data set [1] is 7.07; at GTPase KRas [2], 5.92.

`Oc1cc(-c2ncc3c(N4C[C@H]5CC[C@@H](C4)N5)nc(OC[C@]45CCCN4C[C@@H](F)C5)nc3c2F)c2ccccc2c1` showed a pIC50 in data set [1] of more than 8.70.

`Cc1cccc2cccc(-c3ncc4c(N5C[C@H]6CC[C@@H](C5)N6)nc(OCC56CCCN5CCC6)nc4c3F)c12`: the pIC50 in [1] is 7.35; at GTPase KRas [2], 5.60.

On to `Fc1ccc2cccc(-c3ncc4c(N5C[C@H]6CC[C@@H](C5)N6)nc(OCC56CCCN5CCC6)nc4c3F)c2c1`, for which the pIC50 in data set [1] is 7.57; on GTPase KRas [2], 6.43.

In data set [1], `CN1CCC[C@H]1COc1nc(N2CC3CC(C2)N3)c2cnc(-c3cc(O)cc4ccccc34)c(F)c2n1` (mixture of isomers) showed a negative logarithm of the IC50 (pIC50) of 6.51. Further, the negative logarithm of the Kd (pKd) in data set [4] was 7.14.

For `CC1CN(c2nc(OC[C@@H]3CCCN3C)nc3c(F)c(-c4cc(O)cc5ccccc45)ncc23)CCN1` (mixture of isomers), in data set [1], the pIC50 is 5.68. Also, the pKd in data set [4] is 6.42.

As to `CC1CNCCN1c1nc(OC[C@@H]2CCCN2C)nc2c(F)c(-c3cc(O)cc4ccccc34)ncc12` (mixture of isomers), the pIC50 in [1] was 5.82. For the same molecule, in [4], the pKd was 6.55.

In data set [1], `CN1CCC[C@H]1COc1nc(N2CC3CC2CN3)c2cnc(-c3cc(O)cc4ccccc34)c(F)c2n1` (mixture of isomers) gave a pIC50 of 6.19. For the same molecule, the pKd in data set [4] is 7.02.

`O=C1CCC2(COc3nc(N4CC5CCC(C4)N5)c4cnc(-c5cc(O)cc6ccccc56)c(F)c4n3)CCCN12` (racemic): the pIC50 was 6.12 in data set [1] and less than 5.00 at GTPase KRas [2].

As to `Oc1cc(-c2ncc3c(N4CC5CCC(C4)N5)nc(OCC45CCCCN4CCC5)nc3c2F)c2ccccc2c1` (racemic), the negative-log IC50 (pIC50) is 7.92 in data set [1] and 6.19 on GTPase KRas [2].
